Screening results: PubChem BioAssay, Broad Institute
Wnt bcat act: Wnt/beta-catenin pathway activation; 300,000 compounds, 1.2% hits; Wnt/beta-catenin reporter cell assay, activator, plate reader; activation, % at 9.35 µM; AID 743398; in the data active = activation above about 30%, passing the limit was not always enough; inconclusive = no clear call, values can overlap the other calls;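 also: 0% = neutral control wells and 100% = positive control wells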
Env fusion inh: HIV envelope-mediated fusion inhibition; HeLa-JRFL Env/CEM21 cell fusion, luciferase; 360,000 compounds, 1.1% hits; AID 651610; inhibition, % at 12.3 µM;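 active = mean replicate inhibition score of at least 50 and every replicate individually at or above 50; inconclusive = only one of the two criteria met; inactive = mean below 50 and not all replicates reaching 50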;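 also: 0% = plate neutral controls and 100% = maraviroc near 300 nM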
MITF act: activators of MITF-driven TRPM1 promoter activity in SK-MEL-5 cells; SK-MEL-5 TRPM1-promoter luciferase, 24 h; % of positive control, neutral wells = 0; activation, % at 12.5 µM; 300,000 compounds, 0.75% hits;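 active = mean activation of at least 80% with every replicate also reaching 80%; inconclusive = mean reaches 80% but some replicate falls short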;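 also: 0% = neutral control wells and 100% = parthenolide positive control wells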
Cneo AK release: causes C. neoformans cell lysis; adenylate kinase release luminescence, 4 h; normalised: neutral wells 0, clomiphene wells 100; lysis activity, % at 15 µM; 360,000 compounds, 0.2% hits;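 active = mean lysis activity across replicates of at least 80%, whatever share of replicates individually reach that level; inactive = mean lysis activity below 80%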
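Material: C. neoformans cells; Schedule: 4 h static compound exposure, 37 °C, read 1 h post-reagent; Measured by: adenylate kinase release luminescence; Read-out: signal increase indicating cell lysis; Controls: Clomiphene as positive lysis control.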
ERAP1 HTS inh: ERAP1 (human) enzyme inhibition; Q9NZ08; recombinant ERAP1, Leu-AMC fluorescence, 60 min; inhibition, % at 10.7 µM; 340,000 compounds, 0.15% hits; AID 652197;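 active = mean replicate inhibition of at least 30%, or all replicates individually reaching that 30% level; inactive = mean below 30% and not every replicate reaching it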;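 also: 0% = neutral control wells and 100% = L-leucinethiol positive control wells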
esBAF inh: SWI/SNF esBAF complex inhibition | 350,000 compounds, 2% hits | reporter increase, % at 12.5 µM | AID 602393 | mouse ES cells, Bmi1-luciferase knock-in reporter, 24 h; 100% = twice the neutral-well signal; in the data active = activation above about 40%; inconclusive = no clear call, values can overlap the other calls;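 also: 0% = median of the plate's neutral control wells and 100% = double that signal; a rise in the Bmi1 reporter signal indicates esBAF inhibition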
Starred values were filed as active, the others as inactive; ? = inconclusive; / = not tested or not shown; [ ] = remark or other dose. Only some compounds are listed: those with a hit (about 3.5% of all), similar ones and a draw of the others.

SMILES | Wnt bcat act | Env fusion inh | MITF act | Cneo AK release | ERAP1 HTS inh | esBAF inh
[N-]=[N+]=NCc1ccccc1C[C@]1(C(=O)N2CCCCC2)COC(c2ccc(OCCCO)cc2)=N1 | / | 6.5[16.7 µM] | / | 10.8 | -0.6 | /
O=C(c1cccnc1)N1CC2(C1)[C@H](c1ccccc1)[C@H](CO)N2C(=O)c1cccnc1 | / | / | / | / | -4.1 | /
CCCNC(=O)[C@@H]1[C@@H](CO)[C@@H]2Cn3c(ccc(-c4cccc(C(=O)N(C)C)c4)c3=O)[C@H]1N2 | / | / | / | 42.6 | -0.9 | -4.5
Cc1ccc(C(=O)CSc2nnc(C3CC3)n2C2CC2)s1 | 25.1 | -18.2 | / | -0.6 | -1.1 | 46.1*
O=C(NC1CCCCC1)N[C@H]1C=C[C@@H](CC(=O)N2CCOCC2)O[C@H]1CO | / | / | / | 103.9* | 0.6 | 4.4
C[C@@H]1CCCCO[C@@H](CN(C)Cc2ccccc2)[C@@H](C)CN([C@H](C)CO)C(=O)c2cc(NS(C)(=O)=O)ccc2O1 | / | -1.2[16.7 µM] | / | / | / | -3.1
CCCc1nc2ccc(C)cn2c1Cc1ccccc1 | -1.6 | -14.0 | / | 4.1 | -0.1 | 50.8*
CC(C)(C)n1nnnc1C(c1cccs1)N(Cc1ccccc1)Cc1ccco1 (stereo unspecified) | / | / | -1.1 | -3.8 | 1.1 | -8.7
Cc1ccc(Cl)cc1N1CCN(C(=O)CSc2nnc3n2C(C)(C)Cc2ccccc2-3)CC1 | / | 76.3* | / | 2.3 | / | -8.6
Cc1ccc(-c2cc3nc(-c4ccccc4)cc(N)n3n2)cc1 | 42.0* | -95.2 | 64.0 | -0.3 | / | /
S=c1nc(COc2ccccc2)[nH]c2ccccc12 | 26.6 | -30.2 | 26.9 | -4.3 | -2.2 | 68.0*
Cc1ccc(S(=O)(=O)NCCNC(=O)c2cc(OCC(F)(F)F)ccc2OCC(F)(F)F)cc1 | -9.6 | 95.9* | / | -3.0 | / | 8.6
CCCCCCCCCCCCCCCC[N+](C)(C)Cc1ccc(F)cc1 | 12.1 | 48.7 | -23.1 | / | 95.9* | /
C[C@@H]1CN(C(=O)OC(C)(C)C)CCN1c1ccc(N2CC[C@H](O)C2)c(C#N)c1 | -5.1 | -27.0 | / | / | 4.7 | /
COc1ccccc1/C=C/C(=O)Nc1ccc2c(c1)CCC2 | 28.4 | -134.8 | 113.9* | / | / | /
Cc1noc(C)c1NC(=O)Nc1ccc2c(c1)CC(=O)N([C@H](C)CO)C[C@@H](C)[C@@H](CN(C)CC1CCCCC1)O2 | / | -2.1[16.7 µM] | / | 3.9 | 0.7 | 0.8
O=C(N[C@@H]1C=C[C@@H](CC(=O)N2CCCCC2)O[C@@H]1CO)c1cccc(F)c1 | / | -9.4[16.7 µM] | / | -1.1 | 0.6 | -3.1
CC(C)(COC(=O)C(c1ccccc1)c1ccccc1)CN1CCOCC1 | -24.8 | 80.0* | -4.3 | / | 8.2 | -6.3
O=C(Cc1ccccn1)NCC[C@H]1CC[C@H](NC(=O)Nc2ccccc2)[C@H](CO)O1 | / | 5.2[16.7 µM] | / | 0.6 | 6.6 | -3.0
Cc1ccccc1NC(=O)CSc1nc(N)c(C#N)c(-c2cccs2)c1C#N | / | / | -7.9 | 1.1 | / | 2.8
C[C@@H]1CN([C@@H](C)CO)C(=O)c2cccc(NS(=O)(=O)c3cccs3)c2O[C@@H]1CN(C)Cc1ccc(C(F)(F)F)cc1 | / | 67.6*[16.7 µM] | / | 4.2 | -0.3 | 2.9
Cc1csc2nc(CSc3nc4ccccc4o3)c(Br)n12 | / | / | 90.9* | / | / | /
CC(=O)c1c(C)[nH]c(C(=O)OCC(=O)c2c[nH]c3ccccc23)c1C | 17.2 | / | 6.1 | -1.1 | 1.1 | 53.0*
COC(=O)[C@]1(C)N[C@H](CN(C)C(=O)Nc2ccc(OC)cc2)[C@@H]2C(=O)N(Cc3ccccc3)C(=O)[C@@H]21 | 0.9 | ? | 3.6 | -1.7 | / | 5.0
CC1Cc2ccccc2N1C(=O)CSc1nc2c(c(=O)n(C)c(=O)n2C)n1Cc1ccccc1 (stereo unspecified) | / | 55.6* | 14.2 | -5.5 | / | 10.4
Cc1cc(C(=O)COc2cccc([N+](=O)[O-])c2)c(C)n1C1CC1 | -1.7 | -63.6 | 105.3* | -1.4 | -2.7 | 71.1*
COc1ccc2nc(C)[nH]c(=O)c2c1 | / | / | -2.0 | 0.1 | -0.6 | -2.3
Cc1cccc(COCC(Cc2ccccc2)N2CCN(C(=O)c3cccc(C)c3)CCC2=O)c1 (stereo unspecified) | -8.2 | 50.9 | -6.2 | 2.1 | -2.6 | -1.1
COCCNC(=O)C[C@H]1CC[C@@H]2[C@H](COC[C@H](O)CN2S(=O)(=O)c2ccccc2C)O1 | / | / | / | 103.0* | -5.9 | -5.5
O=C(c1cnn(-c2ccccc2)c1)c1ccccc1O | ? | -56.5 | 43.0 | / | / | 17.6
